Source: ChEMBL document CHEMBL1153620 (Eur J Med Chem, 2009)

Tests used:
Rattus norvegicus [1] = assay: Gastrointestinal toxicity in albino rat assessed as ulcerogenic indicates at dose 30 mg/kg, po; conditions: in vivo
Gastric mucosa = assay: Inhibition of lipid peroxidation assessed as malondialdehyde level per 100 mg of gastric mucosa isolated from albino rat at dose 30 mg/kg, po
Mus musculus = assay: Analgesic activity in albino mouse inhibition of acetic acid-induced writhing response at 10 mg/kg, po; format: functional; set-up: scale not given: the % may be the effect or the level left
Rattus norvegicus [2] = assay: Antiinflammatory activity in rat assessed as inhibition of carrageenan-induced paw edema at 10 mg/kg, po; format: functional
Summary of the method: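 Rats, six per group, received the drug suspended in 1% CMC orally 30 min before carrageenan; one group served as control. Carrageenan was given as 0.05 mL of 1% w/v in 0.9% saline under the plantar aponeurosis of the right hind paw.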

[3] = target: T1, Prostaglandin G/H synthase 1 (Ovis aries, UniProt P05979); assay: Inhibition of ovine COX1 by enzyme-immuno assay
T1 sequence (P05979 whole entry): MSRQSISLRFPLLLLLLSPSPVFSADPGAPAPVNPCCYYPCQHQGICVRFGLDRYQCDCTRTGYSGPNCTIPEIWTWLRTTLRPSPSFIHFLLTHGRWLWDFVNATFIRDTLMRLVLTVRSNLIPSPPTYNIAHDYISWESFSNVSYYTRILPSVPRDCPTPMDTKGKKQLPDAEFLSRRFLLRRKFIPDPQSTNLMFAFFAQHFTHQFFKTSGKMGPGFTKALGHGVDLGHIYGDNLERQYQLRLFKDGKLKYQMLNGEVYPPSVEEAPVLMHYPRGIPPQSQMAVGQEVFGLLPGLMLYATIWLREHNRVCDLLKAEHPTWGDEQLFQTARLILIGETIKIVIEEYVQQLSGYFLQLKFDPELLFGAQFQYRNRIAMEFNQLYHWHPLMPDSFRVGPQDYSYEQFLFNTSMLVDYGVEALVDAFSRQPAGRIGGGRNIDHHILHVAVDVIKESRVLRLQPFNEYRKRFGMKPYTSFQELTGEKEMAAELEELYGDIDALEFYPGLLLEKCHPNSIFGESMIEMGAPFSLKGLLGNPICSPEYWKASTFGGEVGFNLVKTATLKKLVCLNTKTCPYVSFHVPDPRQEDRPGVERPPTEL

Row | SMILES | UI (Rattus norvegicus [1]) | MDA content at 30 mg/kg (Gastric mucosa) [nmol MDA/100 mg tissue] | Activity (Mus musculus) [%] | inhibition in vivo at 10 mg/kg (Rattus norvegicus [2]) [%] | IC50 [3] [µM]
1 | CC(=O)Oc1ccccc1-c1nnc(CCC(=O)c2ccc(-c3ccccc3)cc2)o1 | 0.7 | 5.8 | 56.3 | 43.7 | –
2 | Cc1ccc(-c2nnc(CCC(=O)c3ccc(-c4ccccc4)cc3)o2)cc1 | 0.5 | 5.8 | 45.1 | 50 | –
3 | COc1ccc(-c2nnc(CCC(=O)c3ccc(-c4ccccc4)cc3)o2)cc1OC | – | 4.9 | 57.3 | 62.5 | 54.1
4 | O=C(CCc1nnc(-c2ccccc2)o1)c1ccc(-c2ccccc2)cc1 | 0.4 | 4.3 | 51.3 | 43.7 | –
5 | O=C(CCc1nnc(-c2ccccc2Cl)o1)c1ccc(-c2ccccc2)cc1 | 0.5 | 5.7 | 66.1 | 46.8 | –
6 | O=C(CCc1nnc(-c2ccc(Cl)cc2)o1)c1ccc(-c2ccccc2)cc1 | 0.6 | 5.8 | 61.9 | 53.1 | –
7 | O=C(CCc1nnc(Cc2ccccc2)o1)c1ccc(-c2ccccc2)cc1 | 0.5 | 5.8 | 54.1 | 50 | –
8 | O=C(CCc1nnc(COc2ccccc2)o1)c1ccc(-c2ccccc2)cc1 | 0.6 | 5.8 | 55.8 | 53.1 | –
9 | COc1ccc(-c2nnc(CCC(=O)c3ccc(-c4ccccc4)cc3)o2)cc1 | – | 6.1 | 51.3 | 59.4 | 52.3
10 | O=C(CCc1nnc(-c2ccc(F)cc2)o1)c1ccc(-c2ccccc2)cc1 | 0.6 | 4.6 | 72.5 | 53.1 | –
11 | O=C(CCc1nnc(COc2ccc3ccccc3c2)o1)c1ccc(-c2ccccc2)cc1 | – | 5.9 | 68.6 | 59.4 | 48.4
12 | O=C(CCc1nnc(-c2ccc([N+](=O)[O-])cc2)o1)c1ccc(-c2ccccc2)cc1 | – | 4.3 | 45.8 | 56.2 | 42.6
13 | O=C(O)Cc1ccccc1Nc1c(Cl)cccc1Cl [DICLOFENAC] | – | 8.9 | 70.3 | 65.6 | –
14 | O=C(O)CCC(=O)c1ccc(-c2ccccc2)cc1 [FENBUFEN] | – | 6.8 | 54.1 | 56.3 | 3.9
